Screens from PubChem BioAssay.
SENP7 block: SENP7 protease inhibitors, primary screen, biochemical, luminescence, uHTS | recombinant SENP7, Z-RLRGG-aminoluciferin luminescence, 40 min | inhibition, % at 5 µM | actives 1.5% (n = 330,000) | Sentrin-specific protease 7 (Homo sapiens), Q9BQF6 | AID 434973, 2010;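 active = inhibition above about 50% at the single test dose, limit read from the data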
SENP8 block-1: SENP8 protease inhibitors, primary screen, biochemical, luminescence | actives 1.2% (n = 330,000) | inhibition, % at 10 µM | AID 2540, 2010 | Sentrin-specific protease 8 (Homo sapiens), Q96LD8 | purified SENP8, Z-RLRGG-aminoluciferin cleavage; in the data active = inhibition above about 50%
SENP6 inh: SENP6 protease inhibitors, primary screen, biochemical, luminescence, uHTS. Sentrin-specific protease 6 (Homo sapiens), Q9GZR1. Recombinant SENP6 catalytic domain, aminoluciferin luminescence. inhibition, % at 10 µM. actives 1.8% (n = 330,000). AID 2599, 2010;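 active = inhibition above about 50% at the single tested dose, limit read from the data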
SENP1 FRET inh: human SENP1 catalytic domain inhibitors, primary screen, biochemical, FRET, uHTS; Sentrin-specific protease 1 (Homo sapiens), Q9P0U3; recombinant SENP1 catalytic domain, CyPet-SUMO1-YPet FRET cleavage; inhibition, % at 10 µM; actives 0.21% (n = 360,000); AID 624204, 2012;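 active = inhibition at least 30% at 10 µM, raw YFP signal under a set limit, fluorescence ratio 0.5 to 1.5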
Target sequence (Q9P0U3 419-644 limits assumed): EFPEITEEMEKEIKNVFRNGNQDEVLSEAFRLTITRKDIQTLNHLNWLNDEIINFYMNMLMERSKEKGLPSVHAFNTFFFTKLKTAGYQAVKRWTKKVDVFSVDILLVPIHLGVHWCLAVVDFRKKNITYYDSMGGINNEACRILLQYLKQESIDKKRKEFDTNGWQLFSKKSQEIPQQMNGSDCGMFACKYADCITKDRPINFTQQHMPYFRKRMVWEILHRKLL
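Compound: 10 µM single point, 0.5% DMSO; Test system: hSENP1 catalytic domain, recombinant; Timing: 50 min reaction at room temperature; Technique: FRET, CFP and YFP emission; Control set: no-enzyme wells low, DMSO-plus-enzyme wells high control.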
SENP8 block-2: human SENP8 protease inhibitors, primary screen, biochemical, fluorescence, Nedd8 protein substrate, uHTS. recombinant SENP8. inhibition, % at 20 µM. actives 0.64% (n = 360,000). AID 602440, 2012. Sentrin-specific protease 8 (Homo sapiens), Q96LD8; in the data active = inhibition mostly above about 40%, no sharp cut-off; inactive = mostly below about 27%
NRP1-CendR mod: modulators of CendR peptide binding to NRP-1, primary screen, biochemical, fluorescence polarization, uHTS; inhibition, % at 25 µM; actives 0.85% (n = 360,000); Neuropilin-1 (Homo sapiens), O14786; FAM-RPARPAR peptide binding to NRP-1;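 active = inhibition or corrected inhibition above about 18%, plus a signal ratio from 0.5 to 1.5, limit read from the data, passing the limit was not always enough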
SENP8 confirm: SENP8 protease inhibitors, retest, confirmation, biochemical, luminescence, single concentration | shares compounds with SENP7 block | Recombinant SENP8, Z-RLRGG-aminoluciferin luminescence, 60 min | inhibition, % at 12.5 µM | actives 40% (n = 6,200);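 active = mean inhibition across replicates above about 50%, limit read from the data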
SENP6 conf: SENP6 protease inhibitors, confirmation, biochemical, luminescence, single concentration | shares compounds with SENP7 block | recombinant SENP6, Z-RLRGG-aminoluciferin luminescence | inhibition, % at 12.5 µM | actives 58% (n = 6,200) | AID 488915, 2010
SENP7 confirm: SENP7 protease inhibitors, retest, confirmation, biochemical, luminescence, single concentration | recombinant SENP7, Z-RLRGG-aminoluciferin luminescence, 40 min | AID 488917, 2010 | inhibition, % at 12.5 µM | actives 69% (n = 6,200) | shares compounds with SENP7 block
Casp3 select: caspase-3 protease inhibitors, confirmation, selectivity assay for SENP inhibitor project, biochemical, single concentration; shares compounds with SENP7 block; purified caspase-3, Z-DEVD-aminoluciferin luminescence, 60 min; inhibition, % at 12.5 µM; actives 60% (n = 6,200); AID 488918, 2010;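 active = mean inhibition above about 50%, limit read from the data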
Target sequence (P42574 28-227 limits assumed): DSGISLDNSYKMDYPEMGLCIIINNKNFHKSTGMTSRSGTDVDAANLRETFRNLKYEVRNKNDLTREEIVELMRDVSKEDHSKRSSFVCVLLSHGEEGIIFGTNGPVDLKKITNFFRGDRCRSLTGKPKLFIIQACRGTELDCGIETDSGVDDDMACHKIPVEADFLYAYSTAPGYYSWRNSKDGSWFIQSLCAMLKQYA
Luc interf: counter-screen for SENP inhibitors: luminescence interference. actives 39% (n = 6,200). Pre-incubated SENP8/Z-RLRGG-aminoluciferin, luciferase luminescence interference. shares compounds with SENP7 block. inhibition, % at 12.5 µM;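 active = mean inhibition above about 50% when retested at one dose, limit read from the data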
A number is an active result; . = inactive; / = not tested or not shown. Most compounds without a hit are left out; they make up all but 3.3% or so of the library.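 Rule for the calls, unless noted: active = mean inhibition above about 50% in the one-dose retest (limit read from the data); inactive = the rest.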

SMILES	SENP7 block	SENP8 block-1	SENP6 inh	SENP1 FRET inh	SENP8 block-2	NRP1-CendR mod	SENP8 confirm	SENP6 conf	SENP7 confirm	Casp3 select	Luc interf
COc1cccc(-c2noc(-c3ccc4c(c3)OCO4)n2)c1	101	89	92	.	.	.	90	88	95	92	.
O=c1oc2ccccc2cc1-c1nc(-c2ccccc2)no1	82	57	.	.	.	.	.	.	.	.	.
O=C(Nc1ccccc1)c1ccc(-c2ccccc2)s1	84	.	.	.	.	.	.	.	.	67	.
Cc1cc(C(=O)C(C)OC(=O)c2ccc(NC(=O)CC#N)cc2)c(C)n1-c1ccc(OC(F)F)cc1 (configuration not stated)	.	.	.	.	.	.	/	/	/	/	/
CC(=O)c1sc(NC(=O)c2oc3ccc(F)cc3c2C)nc1C	80.5	56.6	.	.	.	.	.	.	.	50.5	.
COc1ccc2nc(NC(=O)c3cc(C)oc3C)sc2c1	101.2	89.9	88.4	.	.	.	.	93.5	102.3	95.5	63.2
NC(=O)Cc1ccc(C(=O)CSc2nnc(-c3ccncc3)n2C2CC2)s1	.	.	.	.	.	.	/	/	/	/	/
CC(=O)/C(N=Nc1ccc2c(c1)OCCO2)=C(\C)O	82	75	79	.	.	.	81	80	96	92	60
Cc1c(C(=O)NCc2ccc(C(F)(F)F)cc2)sc(=O)n1Cc1ccc(S(=O)(=O)N(C)C)cc1	/	/	/	.	.	.	/	/	/	/	/
Clc1cccc(Cl)c1/C=C/c1nc2ccccc2[nH]1	93	89	82	.	.	.	94	96	101	87	76
Cc1ccc(N2CCN(C(=O)C(=O)c3cccc([N+](=O)[O-])c3)CC2)cc1	/	/	/	.	.	.	/	/	/	/	/
COc1ccc(C(=O)Nc2ccc3ncccc3c2)cc1	87	79	81	.	.	.	.	86	98	89	.
O=C1CN(C(=O)COC(=O)COc2ccccc2)c2ccccc2N1	.	.	.	.	.	.	/	/	/	/	/
CCOc1ccc(NC(=O)Nc2ccc(NC(C)=O)cc2)cc1	.	.	.	.	.	.	/	/	/	/	/
Cc1cc(/C=C(\C#N)C(=O)Nc2ccccc2)c(C)n1-c1cccnc1	.	.	.	.	.	.	/	/	/	/	/
CCOC(=O)CCC(NC(=O)CCC(=O)NC(CCC(=O)OCC)C(=O)OCC)C(=O)OCC (configuration not stated)	.	.	.	.	.	.	/	/	/	/	/
O=C(Nc1ccc(C2SCCS2)cc1)c1ccccc1	92.0	53.0	.	.	.	.	.	.	.	.	.
c1ccc(CNc2ccc3ccccc3n2)nc1	.	86	87	.	.	.	88	89	99	92	91
